# Experimental data taken from ChEMBL document CHEMBL1156264, “Synthesis and structure-activity relationships of dimeric peptide antagonists of the human immunoglobulin G-human neonatal Fc receptor (IgG-FcRn) interaction” (J Med Chem, 2010).
# Numbered stars: 1 amine (or outer) side, 2 acyl side, 3 side chain; on linkers, the order of the positions; unused ones are H or OH. Bridge positions count the residues as written; N and C are the ends. Square brackets hold non-standard residues; d marks the D form. Peptide text beside a SMILES is read from it. I, II: the chains in the order shown. X3 = CN(CCCNC(=O)CCNC(=O)CCSCC(=O)[*:1])CCCNC(=O)CCNC(=O)CCSCC(=O)[*:2]; Phe(4-guanidino) = N=C(N)Nc1ccc(C[C@H](N)C(=O)O)cc1; X1 = O=C(C(=O)[*:2])[C@H](Cc1ccc(O)cc1)N[*:1]; NMeL = CN[C@@H](CC(C)C)C(=O)O; Pen = CC(C)(S)[C@H](N)C(=O)O; Sar = CNCC(=O)O
# What was measured:
# [1] = target: T1, IgG receptor FcRn large subunit p51 (Homo sapiens, UniProt P55899); experiment: Binding affinity to soluble human FcRn at pH 6 by surface plasmon resonance assay
# T1 sequence (P55899 whole entry): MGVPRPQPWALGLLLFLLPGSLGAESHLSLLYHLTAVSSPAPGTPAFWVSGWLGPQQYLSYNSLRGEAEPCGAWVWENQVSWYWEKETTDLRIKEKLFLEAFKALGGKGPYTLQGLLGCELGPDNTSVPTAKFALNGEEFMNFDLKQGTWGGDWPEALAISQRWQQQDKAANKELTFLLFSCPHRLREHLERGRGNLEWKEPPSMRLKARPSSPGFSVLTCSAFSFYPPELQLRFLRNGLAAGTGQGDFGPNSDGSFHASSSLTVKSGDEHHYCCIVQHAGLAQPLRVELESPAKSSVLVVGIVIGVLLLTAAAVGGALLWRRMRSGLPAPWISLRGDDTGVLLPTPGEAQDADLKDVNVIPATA
# Summary of the method: (§1)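 shFcRn was amine-coupled to a CM5 dextran chip, and peptide dilutions were run at pH 6 or pH 7.4 on a Biacore 3000 or T100. The equilibrium response was plotted against concentration and fitted to a steady-state affinity model to give Kd.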
# [2] = target: T1, IgG receptor FcRn large subunit p51; experiment: Binding affinity to soluble human FcRn at pH 7.4 by surface plasmon resonance assay; summary of the method: as §1
# [3] = target: T1, IgG receptor FcRn large subunit p51; experiment: Inhibition of IgG binding to soluble human FcRn after 2 hrs by competition ELISA
# [4] = target: T1, IgG receptor FcRn large subunit p51; experiment: Ratio of QRF-Asp-TGHFGGLYP-Lys-NGP IC50 to compound IC50 for soluble human FcRn
# [5] = target: T1, IgG receptor FcRn large subunit p51; experiment: Ratio of RF-Pen-TGHFG-Sar-NMeLeu-YPC IC50 to compound IC50 for soluble human FcRn
Structure (SMILES),Kd [1] [nM],Kd [2] [nM],IC50 [3] [nM],Ratio IC50 [4],Ratio IC50 [5]
CC(=O)N[C@@H](CCCNC(=N)N)C(=O)N[C@@H](Cc1ccccc1)C(=O)N[C@@H]1C(=O)N[C@@H]([C@@H](C)O)C(=O)NCC(=O)N[C@@H](Cc2cnc[nH]2)C(=O)N[C@@H](Cc2ccccc2)C(=O)N[C@H]2CCCN(CC(=O)N(C)[C@@H](CC(C)C)C(=O)N[C@@H](Cc3ccc(O)cc3)C(=O)C(=O)N3CCC[C@H]3C(=O)N[C@H](C(N)=O)CSSC1(C)C)C2=O,43,260,430,,
CC(=O)N[C@@H](CCC(N)=O)C(=O)N[C@@H](CCCNC(=N)N)C(=O)N[C@@H](Cc1ccccc1)C(=O)N[C@H]1CSSC[C@@H](C(=O)N[C@@H](CC(N)=O)C(=O)NCC(=O)N2CCC[C@H]2C(N)=O)NC(=O)[C@@H]2CCCN2C(=O)C(=O)[C@H](Cc2ccc(O)cc2)NC(=O)[C@H](CC(C)C)NC(=O)CNC(=O)CNC(=O)[C@H](Cc2ccccc2)NC(=O)[C@H](Cc2cnc[nH]2)NC(=O)CNC(=O)[C@H]([C@@H](C)O)NC1=O,5300,37000,40000,,
CC(=O)N[C@@H](CCCNC(=N)N)C(=O)N[C@@H](Cc1ccccc1)C(=O)N[C@@H]1C(=O)N[C@@H]([C@@H](C)O)C(=O)NCC(=O)N[C@@H](Cc2c[nH]cn2)C(=O)N[C@@H](Cc2ccccc2)C(=O)NCC(=O)N(C)CC(=O)N(C)[C@@H](CC(C)C)C(=O)N[C@@H](Cc2ccc(O)cc2)C(=O)C(=O)N2CCC[C@H]2C(=O)N[C@H](C(N)=O)CSSC1(C)C,31,170,520,,
"CC(C)C[C@H]1C(=O)N[C@@H](Cc2ccc(O)cc2)C(=O)C(=O)N2CCC[C@H]2C(=O)N[C@H](C(=O)N[C@@H](CC(N)=O)C(=O)NCC(=O)N2CCC[C@H]2C(N)=O)CCCCNC(=O)C[C@H](NC(=O)[C@H](Cc2ccccc2)NC(=O)CSCCC(=O)NCCC(=O)NCCCN(C)CCCNC(=O)CCNC(=O)CCSCC(=O)N[C@@H](CCC(N)=O)C(=O)N[C@@H](CCCNC(=N)N)C(=O)N[C@@H](Cc2ccccc2)C(=O)N[C@H]2CC(=O)NCCCC[C@@H](C(=O)N[C@@H](CC(N)=O)C(=O)NCC(=O)N3CCC[C@H]3C(N)=O)NC(=O)[C@@H]3CCCN3C(=O)C(=O)[C@H](Cc3ccc(O)cc3)NC(=O)[C@H](CC(C)C)N(C)C(=O)CN(C)C(=O)CNC(=O)[C@H](Cc3ccccc3)NC(=O)[C@H](Cc3c[nH]cn3)NC(=O)CNC(=O)[C@H]([C@@H](C)O)NC2=O)C(=O)N[C@@H]([C@@H](C)O)C(=O)NCC(=O)N[C@@H](Cc2c[nH]cn2)C(=O)N[C@@H](Cc2ccccc2)C(=O)NCC(=O)N(C)CC(=O)N1C (I: QRFDTGHFG[Sar][NMeL][X1]PKNGP-NH2 / II: FDTGHFG[Sar][NMeL][X1]PKNGP-NH2; lactam I:4-I:14, II:2-II:12; linker I:N-II:N via X3)",,,,9.2,
CC(=O)N[C@@H](CCCNC(=N)N)C(=O)N[C@@H](Cc1ccccc1)C(=O)N[C@@H]1C(=O)N[C@@H]([C@@H](C)O)C(=O)NCC(=O)N[C@@H](Cc2ccc(NC(=N)N)cc2)C(=O)NCC(=O)N(C)CC(=O)N(C)[C@@H](CC(C)C)C(=O)N[C@@H](Cc2ccc(O)cc2)C(=O)C(=O)N2CCC[C@H]2C(=O)N[C@H](C(N)=O)CSSC1(C)C (Ac-RF[Pen]TG[Phe(4-guanidino)]G[Sar][NMeL][X1]PC-NH2; disulfide 3-12),62,74,1000,,
CC(=O)N[C@@H](CCCNC(=N)N)C(=O)N[C@@H](Cc1ccccc1)C(=O)N[C@H]1CC(=O)NCCCC[C@@H](C(N)=O)NC(=O)[C@@H]2CCCN2C(=O)C(=O)[C@H](Cc2ccc(O)cc2)NC(=O)[C@H](CC(C)C)N(C)C(=O)CN(C)C(=O)CNC(=O)[C@@H](Cc2ccccc2)NC(=O)[C@H](Cc2c[nH]cn2)NC(=O)CNC(=O)[C@H]([C@@H](C)O)NC1=O,140,930,1900,,
CC(=O)N[C@@H](CCCNC(=N)N)C(=O)N[C@@H](Cc1ccccc1)C(=O)N[C@@H]1C(=O)N(C)[C@@H](C)C(=O)NCC(=O)N[C@@H](Cc2cnc[nH]2)C(=O)N[C@@H](Cc2ccccc2)C(=O)N[C@H]2CCCN(CC(=O)N(C)[C@@H](CC(C)C)C(=O)N[C@@H](Cc3ccc(O)cc3)C(=O)C(=O)N3CCC[C@H]3C(=O)N[C@H](C(N)=O)CSSC1(C)C)C2=O,150,950,1100,,
CC(=O)N[C@@H](CCCNC(=N)N)C(=O)N[C@@H](Cc1ccccc1)C(=O)N[C@H]1CSSC[C@@H](C(N)=O)NC(=O)[C@@H]2CCCN2C(=O)C(=O)[C@H](Cc2ccc(O)cc2)NC(=O)[C@H](CC(C)C)NC(=O)CNC(=O)CNC(=O)[C@H](Cc2ccccc2)NC(=O)[C@H](Cc2cnc[nH]2)NC(=O)CNC(=O)[C@H]([C@@H](C)O)NC1=O,5900,,37000,,
CC(C)C[C@H]1C(=O)N[C@@H](Cc2ccc(O)cc2)C(=O)C(=O)N2CCC[C@H]2C(=O)N[C@H](C(=O)N[C@@H](CC(N)=O)C(=O)NCC(=O)N2CCC[C@H]2C(N)=O)CCCCNC(=O)C[C@H](NC(=O)[C@H](Cc2ccccc2)NC(=O)CSCCC(=O)NCCCN(CCCNC(=O)CCSCC(=O)N[C@@H](CCC(N)=O)C(=O)N[C@@H](CCCNC(=N)N)C(=O)N[C@@H](Cc2ccccc2)C(=O)N[C@H]2CC(=O)NCCCC[C@@H](C(=O)N[C@@H](CC(N)=O)C(=O)NCC(=O)N3CCC[C@H]3C(N)=O)NC(=O)[C@@H]3CCCN3C(=O)C(=O)[C@H](Cc3ccc(O)cc3)NC(=O)[C@H](CC(C)C)N(C)C(=O)CN(C)C(=O)CNC(=O)[C@H](Cc3ccccc3)NC(=O)[C@H](Cc3c[nH]cn3)NC(=O)CNC(=O)[C@H]([C@@H](C)O)NC2=O)CC(=O)NCC(=O)O)C(=O)N[C@@H]([C@@H](C)O)C(=O)NCC(=O)N[C@@H](Cc2c[nH]cn2)C(=O)N[C@@H](Cc2ccccc2)C(=O)NCC(=O)N(C)CC(=O)N1C,,,600,37,
CC(C)C[C@H]1C(=O)N[C@@H](Cc2ccc(O)cc2)C(=O)C(=O)N2CCC[C@H]2C(=O)N[C@H](C(N)=O)CSSC(C)(C)[C@H](NC(=O)[C@H](Cc2ccccc2)NC(=O)[C@H](CCCNC(=N)N)NC(=O)C[C@H](C)C(=O)N[C@@H](CCCNC(=N)N)C(=O)N[C@@H](Cc2ccccc2)C(=O)N[C@@H]2C(=O)N[C@@H]([C@@H](C)O)C(=O)NCC(=O)N[C@@H](Cc3c[nH]cn3)C(=O)N[C@@H](Cc3ccccc3)C(=O)NCC(=O)N(C)CC(=O)N(C)[C@@H](CC(C)C)C(=O)N[C@@H](Cc3ccc(O)cc3)C(=O)C(=O)N3CCC[C@H]3C(=O)N[C@H](C(N)=O)CSSC2(C)C)C(=O)N[C@@H]([C@@H](C)O)C(=O)NCC(=O)N[C@@H](Cc2c[nH]cn2)C(=O)N[C@@H](Cc2ccccc2)C(=O)NCC(=O)N(C)CC(=O)N1C,,,4.6,,110
